# Experimental data taken from ChEMBL document CHEMBL3352168, “Potent, orally available, selective COX-2 inhibitors based on 2-imidazoline core” (Eur J Med Chem, 2014).
# Assays:
# [1] = target: T1, Prostaglandin G/H synthase 1 (Ovis aries) (UniProt P05979); test: Inhibition of ovine COX1 using fluorometric substrate at 100 uM by fluorescent inhibitor screening assay
# T1 sequence (whole entry): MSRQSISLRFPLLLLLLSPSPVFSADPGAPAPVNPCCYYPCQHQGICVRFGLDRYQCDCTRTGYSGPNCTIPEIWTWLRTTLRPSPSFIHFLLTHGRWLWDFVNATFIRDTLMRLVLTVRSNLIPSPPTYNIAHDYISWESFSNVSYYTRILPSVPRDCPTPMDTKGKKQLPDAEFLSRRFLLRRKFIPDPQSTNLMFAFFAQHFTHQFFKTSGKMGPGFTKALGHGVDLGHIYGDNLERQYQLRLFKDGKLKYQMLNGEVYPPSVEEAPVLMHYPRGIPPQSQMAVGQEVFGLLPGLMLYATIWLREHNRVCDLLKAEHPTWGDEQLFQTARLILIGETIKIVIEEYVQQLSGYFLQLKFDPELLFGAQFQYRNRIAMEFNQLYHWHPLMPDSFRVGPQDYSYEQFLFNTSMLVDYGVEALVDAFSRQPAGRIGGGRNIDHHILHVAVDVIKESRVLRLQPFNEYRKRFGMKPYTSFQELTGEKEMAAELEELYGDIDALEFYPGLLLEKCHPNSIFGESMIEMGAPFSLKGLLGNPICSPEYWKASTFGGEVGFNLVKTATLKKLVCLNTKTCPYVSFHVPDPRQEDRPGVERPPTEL
# [2] = target: T2, Prostaglandin G/H synthase 2 (Homo sapiens, UniProt P35354); test: Inhibition of human recombinant COX2 using fluorometric substrate by fluorescent inhibitor screening assay
# T2 sequence (P35354 whole entry): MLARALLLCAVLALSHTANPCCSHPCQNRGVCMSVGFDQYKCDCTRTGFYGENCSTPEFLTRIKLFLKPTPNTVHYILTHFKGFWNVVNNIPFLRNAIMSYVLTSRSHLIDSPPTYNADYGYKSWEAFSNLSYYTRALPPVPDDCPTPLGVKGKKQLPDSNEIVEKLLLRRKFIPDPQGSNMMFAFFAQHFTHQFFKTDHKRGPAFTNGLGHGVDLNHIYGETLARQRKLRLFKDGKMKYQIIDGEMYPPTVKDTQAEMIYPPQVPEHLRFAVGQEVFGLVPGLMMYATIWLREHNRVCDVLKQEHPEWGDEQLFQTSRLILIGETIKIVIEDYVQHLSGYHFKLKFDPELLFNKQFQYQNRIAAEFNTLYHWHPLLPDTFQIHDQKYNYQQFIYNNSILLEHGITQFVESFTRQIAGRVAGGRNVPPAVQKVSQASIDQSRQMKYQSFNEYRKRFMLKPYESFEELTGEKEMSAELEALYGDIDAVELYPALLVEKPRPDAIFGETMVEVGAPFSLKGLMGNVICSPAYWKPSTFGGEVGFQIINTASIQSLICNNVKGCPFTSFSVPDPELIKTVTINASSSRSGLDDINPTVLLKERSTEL
# Summary of the method: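 Human recombinant COX-2 in 100 mM Tris-HCl pH 8.0 with heme and ADHP fluorometric substrate; inhibitor added at final […] (units as printed) from DMSO stocks; reaction started with arachidonic acid, 2 min at room temperature. Resorufin fluorescence read at ex 535/em 590 nm; % inhibition vs no-inhibitor activity; IC50 from concentration–inhibition curve, triplicate determinations.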
# [3] = Cmax in C57Bl mouse plasma at 10 mg/kg, po; assay type: ADME, organism-based; design: dose 10 mg/kg, route oral
# Summary of the method: (§1)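 Male C57Bl mice, about 2 months old, 18.1–23.6 g, fasted overnight, dosed by oral gavage; 4 animals per group plus non-dosed control group; killed by cervical dislocation for blood and whole brain. Plasma precipitated with internal standard; brain homogenized in 67% methanol, centrifuged, spiked with internal standard; quantified by HPLC-MS against blank-brain calibration.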
# [4] = tested on: Brain; test: AUC (0 to infinity) in C57Bl mouse brain assessed as aromatization metabolite at 10 mg/kg, po; assay type: ADME, organism-based; design: time infinity, dose 10 mg/kg, route oral; details: in vivo
# [5] = tested on: Plasma; test: Drug metabolism in C57Bl mouse plasma at 10 mg/kg, po; assay type: ADME, organism-based; design: dose 10 mg/kg, route oral; details: in vivo
# [6] = tested on: Brain; test: Cmax in C57Bl mouse brain assessed as aromatization metabolite at 10 mg/kg, po; assay type: ADME, organism-based; design: dose 10 mg/kg, route oral; details: in vivo
# [7] = AUC (0 to infinity) in C57Bl mouse plasma at 10 mg/kg, po; assay type: ADME, organism-based; design: time infinity, dose 10 mg/kg, route oral; summary of the method: as §1
# [8] = Half life in C57Bl mouse plasma at 10 mg/kg, po; assay type: ADME, organism-based; design: dose 10 mg/kg, route oral; summary of the method: as §1
# [9] = tested on: Plasma; test: Volume of distribution at steady state in C57Bl mouse plasma at 10 mg/kg, po; assay type: ADME, organism-based; design: dose 10 mg/kg, route oral; details: in vivo; summary of the method: as §1
# [10] = tested on: Brain; test: Half life in C57Bl mouse brain assessed as aromatization metabolite at 10 mg/kg, po; assay type: ADME, organism-based; design: dose 10 mg/kg, route oral; details: in vivo
# [11] = Tmax in C57Bl mouse plasma at 10 mg/kg, po; assay type: ADME, organism-based; design: dose 10 mg/kg, route oral; summary of the method: as §1
# [12] = tested on: Brain; test: AUC (0 to 240 mins) in C57Bl mouse brain assessed as aromatization metabolite at 10 mg/kg, po; assay type: ADME, organism-based; design: time < 4 hr, dose 10 mg/kg, route oral; details: in vivo, 4 h
# [13] = tested on: Brain; test: Tmax in C57Bl mouse brain assessed as aromatization metabolite at 10 mg/kg, po; assay type: ADME, organism-based; design: dose 10 mg/kg, route oral; details: in vivo
# [14] = Half life in C57Bl mouse brain at 10 mg/kg, po; assay type: ADME, organism-based; design: dose 10 mg/kg, route oral; summary of the method: as §1
# [15] = tested on: Plasma; test: Tmax in C57Bl mouse plasma assessed as aromatization metabolite at 10 mg/kg, po; assay type: ADME, organism-based; design: dose 10 mg/kg, route oral; details: in vivo
# [16] = Clearance in C57Bl mouse plasma at 10 mg/kg, po; assay type: ADME, organism-based; design: dose 10 mg/kg, route oral; summary of the method: as §1
# [17] = tested on: Plasma; test: AUC (0 to 240 mins) in C57Bl mouse plasma assessed as aromatization metabolite at 10 mg/kg, po; assay type: ADME, organism-based; design: time < 4 hr, dose 10 mg/kg, route oral; details: in vivo, 4 h
# [18] = tested on: Mus musculus; test: Antiinflammatory activity in mouse assessed as reduction in carrageenan-induced inflamed paw volume at 3.7 mg/kg, ip relative to untreated control; assay type: functional; details: route intraperitoneal
# [19] = AUC (0 to infinity) in C57Bl mouse brain at 10 mg/kg, po; assay type: ADME, organism-based; design: time infinity, dose 10 mg/kg, route oral; summary of the method: as §1
# [20] = AUC (0 to 240 mins) in C57Bl mouse plasma at 10 mg/kg, po; assay type: ADME, organism-based; design: time < 4 hr, dose 10 mg/kg, route oral; summary of the method: as §1
# [21] = tested on: Plasma; test: Cmax in C57Bl mouse plasma assessed as aromatization metabolite at 10 mg/kg, po; assay type: ADME, organism-based; design: dose 10 mg/kg, route oral; details: in vivo
# [22] = Cmax in C57Bl mouse brain at 10 mg/kg, po; assay type: ADME, organism-based; design: dose 10 mg/kg, route oral; summary of the method: as §1
# [23] = tested on: Brain; test: Drug metabolism in C57Bl mouse brain at 10 mg/kg, po; assay type: ADME, organism-based; design: dose 10 mg/kg, route oral; details: in vivo
# [24] = tested on: Plasma; test: AUC (0 to infinity) in C57Bl mouse plasma assessed as aromatization metabolite at 10 mg/kg, po; assay type: ADME, organism-based; design: dose 10 mg/kg, route oral, time infinity; details: in vivo
# [25] = Tmax in C57Bl mouse brain at 10 mg/kg, po; assay type: ADME, organism-based; design: dose 10 mg/kg, route oral; summary of the method: as §1
# [26] = tested on: Plasma; test: Half life in C57Bl mouse plasma assessed as aromatization metabolite at 10 mg/kg, po; assay type: ADME, organism-based; design: dose 10 mg/kg, route oral; details: in vivo
# [27] = AUC (0 to 240 mins) in C57Bl mouse brain at 10 mg/kg, po; assay type: ADME, organism-based; design: time < 4 hr, dose 10 mg/kg, route oral; summary of the method: as §1
# [28] = target: T3, Prostaglandin G/H synthase 1 (Ovis aries, UniProt P05979); test: Inhibition of ovine COX1 using fluorometric substrate by fluorescent inhibitor screening assay
# T3 sequence (P05979 whole entry): T1 sequence (whole entry)
# Summary of the method: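 Ovine COX-1 in 100 mM Tris-HCl pH 8.0 with heme and ADHP fluorometric substrate; inhibitor from DMSO stock, reaction started by arachidonic acid, 2 min at room temperature. Resorufin fluorescence read at ex 535/em 590 nm; percent inhibition calculated against uninhibited activity; reported as % inhibition at 100 (units as printed).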
structure (smiles),measurement,setting,value
CS(=O)(=O)c1ccc(N2CCN=C2c2ccc(Cl)cc2)cc1,inhibition,[1],3.2%
same,IC50,[2],7.1 µM
CS(=O)(=O)c1ccc(N2CCN=C2c2ccc(Cl)c(Cl)c2)cc1,inhibition,[1],1.9%
same,IC50,[2],2.1 µM
NS(=O)(=O)c1ccc(N2CCN=C2c2ccc(F)c(F)c2)cc1,inhibition,[1],6.6%
same,IC50,[2],6.7 µM
NS(=O)(=O)c1ccc(N2CCN=C2c2ccc(Cl)c(Cl)c2)cc1,Cmax,[3],6140 ng/mL
same,AUC,[4],8533 ng·min/mL
same,Drug metabolism,[5],metabolite_detected
same,Cmax,[6],33 ng/mL
same,AUC(0-inf),[7],12700 ng·h/mL
same,half-life,[8],1.08 h
same,Vdss,[9],1.22 L/kg
same,t1/2,[10],1.87 h
same,Tmax,[11],5 min
same,inhibition,[1],8.7%
same,AUC,[12],5969 ng·min/mL
same,Tmax,[13],2 h
same,half-life,[14],0.967 h
same,Tmax,[15],2 h
same,CL/F,[16],13 mL/min/kg
same,AUC,[17],145573 ng·min/mL
same,inhibition in vivo at 3.7 mg/kg,[18],56%
same,AUC(0-inf),[19],525 ng·h/mL
same,AUC(0-t) at 4 h,[20],11700 ng·h/mL
same,Cmax,[21],735 ng/mL
same,Cmax,[22],267 ng/mL
same,Drug metabolism,[23],metabolite_detected
same,IC50,[2],0.3 µM
same,AUC,[24],364739 ng·min/mL
same,Tmax,[25],0.5 h
same,t1/2,[26],4.65 h
same,AUC(0-t) at 4 h,[27],491 ng·h/mL
COc1cc(C2=NCCN2c2ccc(S(C)(=O)=O)cc2)ccc1F,inhibition,[1],-4.3%
same,IC50,[2],> 10 µM
CS(=O)(=O)c1ccc(N2CCN=C2c2ccc(Cl)c(C(F)(F)F)c2)cc1,inhibition,[1],4.7%
same,IC50,[2],3.6 µM
CC1CN(c2ccc(S(C)(=O)=O)cc2)C(c2ccc(Cl)cc2)=N1 (racemic),inhibition,[1],-5.2%
same,IC50,[2],> 10 µM
CC1CN(c2ccc(S(N)(=O)=O)cc2)C(c2ccc(F)cc2)=N1 (racemic),inhibition,[1],5.5%
same,IC50,[2],> 10 µM
COc1ccc(C2=NCCN2c2ccc(S(C)(=O)=O)cc2)cc1Cl,inhibition,[1],1.2%
same,IC50,[2],> 10 µM
NS(=O)(=O)c1ccc(N2CCN=C2c2cccc(Br)c2)cc1,inhibition,[1],12.9%
same,IC50,[2],2.9 µM
Cc1cn(-c2ccc(S(C)(=O)=O)cc2)c(-c2ccc(Cl)cc2)n1,IC50,[28],> 100 µM
NS(=O)(=O)c1ccc(N2CCN=C2c2cccc(Cl)c2)cc1,inhibition,[1],-8%
same,IC50,[2],2.5 µM
NS(=O)(=O)c1ccc(N2CCN=C2c2ccc(Cl)cc2)cc1,inhibition,[1],0.4%
same,IC50,[2],3.4 µM
CS(=O)(=O)c1ccc(N2CCN=C2c2ccc(F)c(F)c2)cc1,inhibition,[1],9.2%
same,IC50,[2],> 10 µM
Cc1cccc(C2=NCCN2c2ccc(S(N)(=O)=O)cc2)c1,inhibition,[1],1.5%
same,IC50,[2],> 10 µM
